Test results as given in ChEMBL document CHEMBL1781996, “Potential anti-inflammatory constituents of the stems of Gordonia chrysandra” (J Nat Prod, 2011).

assay: Antiinflammatory activity in rat Polymorphonuclear leukocyte assessed as inhibition of LPS-induced nitric oxide production at 5 uM; assay type: functional
Procedure, shortened: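 Rat polymorphonuclear leukocytes stimulated with LPS; compounds tested at 5 μM, with dexamethasone at the same concentration as positive control. NO in culture supernatant was read by Griess reaction: equal volume of reagent (0.1% naphthylethylenediamine, 1% sulfanilamide in 5% phosphoric acid), 20 min at room temperature, A540, against sodium nitrite standards. Percent inhibition, n = 3.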

| Compound | inhibition at 5 µM [%] |
| --- | --- |
| COc1cc(C(=O)OC[C@H]2O[C@@H](Oc3cc(O)c(OC)c(OC)c3)[C@H](O)[C@@H](O)[C@@H]2O)cc(OC)c1O | 4.7 |
| COc1cc(C(=O)OC[C@H]2O[C@@H](Oc3cc(O)c(OC)c(OC)c3)[C@H](O)[C@@H](O)[C@@H]2O)ccc1O | 6.5 |
| C[C@@H]1C[C@H]2[C@@H]3CCC4=CC(=O)C=C[C@]4(C)[C@@]3(F)[C@@H](O)C[C@]2(C)[C@@]1(O)C(=O)CO [DEXAMETHASONE] | 74.7 |
| C/C=C(/C)C(=O)O[C@H]1CC(C)(C)C[C@H]2C3=CC[C@@H]4[C@@]5(C)CC[C@H](O[C@@H]6O[C@H](C(=O)O)[C@@H](O)[C@H](O[C@@H]7OC[C@H](O)[C@H](O)[C@H]7O[C@@H]7OC[C@@H](O)[C@H](O)[C@H]7O)[C@H]6O[C@@H]6O[C@H](CO)[C@H](O)[C@H](O)[C@H]6O)C(C)(C)[C@@H]5CC[C@@]4(C)[C@]3(C)C[C@@H](O)[C@@]12CO [GORDONOSIDE I] | 96.6 |
| C/C=C(/C)C(=O)O[C@H]1CC(C)(C)C[C@H]2C3=CC[C@@H]4[C@@]5(C)CC[C@H](O[C@@H]6O[C@H](C(=O)O)[C@@H](O)[C@H](O[C@@H]7OC[C@H](O)[C@H](O)[C@H]7O[C@@H]7OC[C@@H](O)[C@H](O)[C@H]7O)[C@H]6O[C@@H]6O[C@H](CO)[C@H](O)[C@H](O)[C@H]6O)C(C)(C)[C@@H]5CC[C@@]4(C)[C@]3(C)[C@@H](O)[C@@H](O)[C@@]12CO [GORDONOSIDE J] | 9.1 |
| CC1(C)CC[C@]2(C(=O)O[C@@H]3O[C@H](CO)[C@@H](O)[C@H](O)[C@H]3O)[C@H](O)C[C@]3(C)C(=CC[C@@H]4[C@@]5(C)CC[C@H](O[C@@H]6O[C@H](C(=O)O)[C@@H](O)[C@H](O[C@@H]7OC[C@H](O)[C@H](O)[C@H]7O)[C@H]6O)C(C)(C)[C@@H]5CC[C@]43C)[C@@H]2C1 [GORDONOSIDE K] | 6.4 |
| CC1(C)CC[C@]2(C(=O)O[C@@H]3O[C@H](CO)[C@@H](O)[C@H](O)[C@H]3O)[C@H](O)C[C@]3(C)C(=CC[C@@H]4[C@@]5(C)CC[C@H](O[C@@H]6O[C@H](C(=O)O)[C@@H](O)[C@H](O[C@@H]7OC[C@H](O)[C@H](O)[C@H]7O[C@@H]7OC[C@H](O)[C@H](O)[C@H]7O)[C@H]6O)C(C)(C)[C@@H]5CC[C@]43C)[C@@H]2C1 [GORDONOSIDE L] | 14 |
| C[C@@H]1O[C@@H](O[C@H]2[C@H](O[C@@H]3[C@@H](O)[C@H](O[C@H]4CC[C@]5(C)[C@H]6CC=C7[C@@H]8CC(C)(C)CC[C@]8(C(=O)O[C@@H]8O[C@H](CO)[C@@H](O)[C@H](O)[C@H]8O)[C@H](O)C[C@@]7(C)[C@]6(C)CC[C@H]5C4(C)C)O[C@H](C(=O)O)[C@H]3O)OC[C@H](O)[C@@H]2O)[C@H](O)[C@H](O)[C@H]1O [GORDONOSIDE M] | 2.9 |
| CC1(C)CC[C@]2(C(=O)O[C@@H]3O[C@H](CO)[C@@H](O)[C@H](O)[C@H]3O)[C@H](O)C[C@]3(C)C(=CC[C@@H]4[C@@]5(C)CC[C@H](O[C@@H]6O[C@H](C(=O)O)[C@@H](O)[C@H](O[C@@H]7OC[C@H](O)[C@H](O)[C@H]7O[C@@H]7OC[C@@H](O)[C@H](O)[C@H]7O)[C@H]6O[C@@H]6O[C@H](CO)[C@@H](O)[C@H](O)[C@H]6O)C(C)(C)[C@@H]5CC[C@]43C)[C@@H]2C1 [GORDONOSIDE N] | 8.9 |
| CC1(C)CC[C@]2(C(=O)O[C@@H]3O[C@H](CO)[C@@H](O)[C@H](O)[C@H]3O)[C@H](O)C[C@]3(C)C(=CC[C@@H]4[C@@]5(C)CC[C@H](O[C@@H]6O[C@H](C(=O)O)[C@@H](O)[C@H](O[C@@H]7OC[C@H](O)[C@H](O)[C@H]7O[C@@H]7OC[C@@H](O)[C@H](O)[C@H]7O)[C@H]6O[C@@H]6O[C@H](CO)[C@H](O)[C@H](O)[C@H]6O)C(C)(C)[C@@H]5CC[C@]43C)[C@@H]2C1 [GORDONOSIDE O] | 12.6 |
| C[C@@H]1O[C@@H](O[C@@H]2[C@@H](O)[C@H](O[C@H]3[C@H](O[C@H]4CC[C@]5(C)[C@H]6CC=C7[C@@H]8CC(C)(C)CC[C@]8(C(=O)O[C@@H]8O[C@H](CO)[C@@H](O)[C@H](O)[C@H]8O)[C@H](O)C[C@@]7(C)[C@]6(C)CC[C@H]5C4(C)C)O[C@H](C(=O)O)[C@@H](O)[C@@H]3O[C@@H]3OC[C@@H](O)[C@H](O)[C@H]3O)O[C@H](CO)[C@H]2O)[C@H](O)[C@H](O)[C@H]1O [GORDONOSIDE P] | 5.9 |

assay: Antiinflammatory activity in Macrophage assessed as LPS-induced nitric oxide production by Griess assay; assay type: functional, cell-based
Procedure, shortened: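 LPS-activated macrophages. Nitrite in culture supernatant was measured by the Griess reaction: supernatant mixed with an equal volume of Griess reagent (0.1% w/v N-(1-naphthyl)ethylenediamine dihydrochloride plus 1% w/v sulfanilamide in 5% v/v phosphoric acid, combined within 1 h of use), 20 min at room temperature, then A540. Sodium nitrite standards were used. Result reported as IC50.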

| IC50 [nM] | Compound |
| --- | --- |
| 140 | C/C=C(/C)C(=O)O[C@H]1CC(C)(C)C[C@H]2C3=CC[C@@H]4[C@@]5(C)CC[C@H](O[C@@H]6O[C@H](C(=O)O)[C@@H](O)[C@H](O[C@@H]7OC[C@H](O)[C@H](O)[C@H]7O[C@@H]7OC[C@@H](O)[C@H](O)[C@H]7O)[C@H]6O[C@@H]6O[C@H](CO)[C@H](O)[C@H](O)[C@H]6O)C(C)(C)[C@@H]5CC[C@@]4(C)[C@]3(C)C[C@@H](O)[C@@]12CO [GORDONOSIDE I] |
